Measured values taken from publication PMC9099118 (Clinical and Translational Science, 2022).
“Also recorded” adds a separate entry of the source.

Tests used:
[1] = Phase I plasma pharmacokinetics after single; format: in vivo, human; conditions: for Cmax: plasma; for T max: median; for AR (Cmin): Cmin Day 14/Cmin Day 1, mean; for Cmax, Day 1 / Cmin, Day 1: first dose; for AUCtau, Day14 / Cmax, Day 14 / Cmin, Day 14: steady-state
How it was run: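 Randomized, placebo-controlled, blinded study in healthy adults aged 18–65. Part A gave single inhaled doses of 0.15–15 mg; Part B gave 1, 3 or 10 mg q.d. or 15 mg b.i.d. for 14 days via a capsule dry-powder inhaler, each dose over 15 (±5) min. Serial plasma samples were taken from pre-dose to Day 15 (Part A) or Day 42 (Part B). Drug was assayed by HPLC-MS/MS (LLOQ 10 pg/mL). Accumulation ratio = Cmin Day 14/Cmin Day 1.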

[2] = Scintigraphy study: plasma PK and safety; format: in vivo, human; conditions: single 1 mg radiolabeled dose
rat model of asthma = conditions: inhalation dosing; cited from earlier work
JAK1 = conditions: cited from earlier work
[3] = format: in vivo, human
How it was run: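 Open-label single-dose study in 12 healthy volunteers. Each inhaled 1 mg test compound, with 99mTc surface-associated with the powder and blended with lactose, from a capsule dry-powder inhaler (60 L/min at 4 kPa). 81mKr ventilation and 57Co transmission scans were taken before dosing. Counts were corrected for decay, background and attenuation. Lung deposition was expressed as % of emitted dose (sum of lung, oropharynx, mouthwash, stomach and exhalation filter counts). Device and capsule residue was expressed as % of loaded dose. PI (outer/inner ratio) and sC/P were normalized to 81mKr.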

[4] = tested on: fractional exhaled nitric oxide (FeNO); conditions: patients with mild asthma, inhaled; cited from earlier work
[5] = Part A SAD, range across dose levels

CN(CCC#N)C1CCN(C(=O)Cn2cc(NC(=O)c3cnn4cccnc34)c(-c3cc(Cl)ccc3OC(F)F)n2)CC1 [GDC‐0214]
Cmax ([1]; Part A SAD, 0.15 mg single inhaled dose, mean): 0.0702 ng/mL
T max ([1]; Part A SAD, 0.15 mg): 0.283 h
Cmax ([1]; Part A SAD, 0.5 mg single inhaled dose, mean): 0.301 ng/mL
AUCinf ([1]; Part A SAD, 0.5 mg, mean): 2.458 ng·h/mL
CL/F ([1]; Part A SAD, 0.5 mg, mean): 227 L/h
T 1/2 ([1]; Part A SAD, 0.5 mg, mean): 37.3 h
Vz/F ([1]; Part A SAD, 0.5 mg, mean): 12264 L
T max ([1]; Part A SAD, 0.5 mg): 0.267 h
Cmax ([1]; Part A SAD, 1.5 mg single inhaled dose, mean): 0.763 ng/mL
AUCinf ([1]; Part A SAD, 1.5 mg, mean): 7.32 ng·h/mL
CL/F ([1]; Part A SAD, 1.5 mg, mean): 220 L/h
T 1/2 ([1]; Part A SAD, 1.5 mg, mean): 38.7 h
Vz/F ([1]; Part A SAD, 1.5 mg, mean): 12620 L
T max ([1]; Part A SAD, 1.5 mg): 0.517 h
Cmax ([1]; Part A SAD, 5 mg single inhaled dose, mean): 2.883 ng/mL
AUCinf ([1]; Part A SAD, 5 mg, mean): 34.727 ng·h/mL
CL/F ([1]; Part A SAD, 5 mg, mean): 149 L/h
T 1/2 ([1]; Part A SAD, 5 mg, mean): 36.5 h
Vz/F ([1]; Part A SAD, 5 mg, mean): 7744 L
T max ([1]; Part A SAD, 5 mg): 0.458 h
Cmax ([1]; Part A SAD, 15 mg single inhaled dose, mean): 7.27 ng/mL
AUCinf ([1]; Part A SAD, 15 mg, mean): 96.038 ng·h/mL
CL/F ([1]; Part A SAD, 15 mg, mean): 158 L/h
T 1/2 ([1]; Part A SAD, 15 mg, mean): 39.7 h
Vz/F ([1]; Part A SAD, 15 mg, mean): 9116 L
T max ([1]; Part A SAD, 15 mg): 0.500 h
dose proportionality of mean Cmax and AUC0-inf ([1]; Part A SAD, across cohorts): approximately dose‐proportional
mean CL/F [1, 5]: 149 to 227 L/h
mean apparent volume of distribution (Vz/F) [1, 5]: 7740–12,600 L
t 1/2 ([1]; Part B MAD, 1 mg q.d. for 14 days, mean): 38.5 h
AR (Cmin) ([1]; Part B MAD, 1 mg q.d.): 3.0
Cmax, Day 1 ([1]; Part B MAD, 1 mg q.d., mean): 0.581 ng/mL
Cmin, Day 1 ([1]; Part B MAD, 1 mg q.d., mean): 0.0594 ng/mL
AUCtau, Day1 ([1]; Part B MAD, 1 mg q.d., mean): 2910 pg·h/mL
AUCtau, Day14 ([1]; Part B MAD, 1 mg q.d., mean): 5969 pg·h/mL
Cmax, Day 14 ([1]; Part B MAD, 1 mg q.d., mean): 810 pg/mL
Cmin, Day 14 ([1]; Part B MAD, 1 mg q.d., mean): 0.167 ng/mL
t 1/2 ([1]; Part B MAD, 3 mg q.d. for 14 days, mean (N 5)): 32.0 h
AR (Cmin) ([1]; Part B MAD, 3 mg q.d.): 2.79
Cmax, Day 1 ([1]; Part B MAD, 3 mg q.d., mean): 1.51 ng/mL
Cmin, Day 1 ([1]; Part B MAD, 3 mg q.d., mean): 0.164 ng/mL
AUCtau, Day1 ([1]; Part B MAD, 3 mg q.d., mean): 8080 pg·h/mL
AUCtau, Day14 ([1]; Part B MAD, 3 mg q.d., mean): 15,794 pg.h/mL
Cmax, Day 14 ([1]; Part B MAD, 3 mg q.d., mean): 2115 pg/mL
Cmin, Day 14 ([1]; Part B MAD, 3 mg q.d., mean): 0.45 ng/mL
t 1/2 ([1]; Part B MAD, 10 mg q.d. for 14 days, mean): 40.8 h
AR (Cmin) ([1]; Part B MAD, 10 mg q.d.): 3.47
Cmax, Day 1 ([1]; Part B MAD, 10 mg q.d., mean): 3.77 ng/mL
Cmin, Day 1 ([1]; Part B MAD, 10 mg q.d., mean): 0.517 ng/mL
AUCtau, Day1 ([1]; Part B MAD, 10 mg q.d., mean): 21,300 pg.h/mL
AUCtau, Day14 ([1]; Part B MAD, 10 mg q.d., mean): 52,824 pg.h/mL
Cmax, Day 14 ([1]; Part B MAD, 10 mg q.d., mean): 5982 pg/mL
Cmin, Day 14 ([1]; Part B MAD, 10 mg q.d., mean): 1.78 ng/mL
t 1/2 ([1]; Part B MAD, 15 mg b.i.d. for 14 days, mean): 56.9 h
AR (Cmin) ([1]; Part B MAD, 15 mg b.i.d.): 2.49
Cmax, Day 1 ([1]; Part B MAD, 15 mg b.i.d., mean): 6.08 ng/mL
Cmin, Day 1 ([1]; Part B MAD, 15 mg b.i.d., mean): 2.09 ng/mL
AUCtau, Day1 ([1]; Part B MAD, 15 mg b.i.d., mean): 39,500 pg.h/mL
AUCtau, Day14 ([1]; Part B MAD, 15 mg b.i.d., mean): 79,907 pg.h/mL
Cmax, Day 14 ([1]; Part B MAD, 15 mg b.i.d., mean): 12,423 pg/mL
Cmin, Day 14 ([1]; Part B MAD, 15 mg b.i.d., mean): 5.26 ng/mL
dose proportionality of Cmax and AUCtau ([1]; Part B MAD, across the three q.d. cohorts): approximately dose‐proportional
steady-state concentrations achieved by ([1]; Part B MAD, q.d. or b.i.d. dosing): ≤ 6 days
time of peak plasma concentrations post-dose ([1]; after inhalation, across cohorts): 15 to 30 min
tolerability [2]: well tolerated
eosinophil recruitment (rat model of asthma): suppressed
plasma protein binding-corrected cellular 50% inhibitory concentration of JAK1 (JAK1): 97,000 pg/mL
mean emitted dose ([3]; capsule emptying, of loaded dose, 1 mg capsule): approximately 81%
calculated mean dose deposited in the lungs ([3]; from a single capsule (1 mg)): approximately 0.41 mg
Regional airway deposition ratio, PI (penetration index) ([3]; normalized for 81mKr gas distribution, mean (CV%), listed as radiolabeled GDC‐0214): 0.76 (30.47%)
% Emitted dose, Exhaled ([3]; single inhaled 1 mg radiolabeled dose, after the breath-hold, mean): 0.74%
fractional exhaled nitric oxide (FeNO) [4]: reduced; also recorded: dose‐dependent decreases
